According to ChEMBL document CHEMBL1140767, “Discovery and structure-activity relationship of N-phenyl-1H-pyrazolo[3,4-b]quinolin-4-amines as a new series of potent apoptosis inducers” (Bioorg Med Chem, 2008):
Where “and” joins values, the source holds several entries; their conditions need not be identical. Equal entries are not always repeated.

Experiments:
[1] = system: HCT-116; assay: Antiproliferation activity against human HCT116 cells; type: functional
How it was run: (§1)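 Cells in RPMI-1640 + 10% FCS, 5% CO2, 37 °C. Seeded at 4.4 × 10^4 cells/mL in 96-well plates and exposed to compound at 0.001–10 µM final (1% DMSO) for 48 h at 37 °C. Viability read by CellTiter-Glo luminescence. A 0.5 h plate gave the initial-cell baseline and untreated wells gave maximal proliferation. GI50 is the mean of ≥3 experiments ± SEM.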

[2] = system: T47D; assay: Antiproliferation activity against human T47D cells; type: functional; how it was run: as §1
[3] = system: T47D; assay: Induction of apoptosis in human T47D cells assessed as caspase-3 activation; type: functional, cell-based
How it was run: (§2)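 Cells grown in RPMI-1640 + 10% FCS, trypsinized, and resuspended at 0.65 × 10^6 cells/mL. Treated in 384-well plates with 0.005–10 µM final compound (1% DMSO) for 24 h. N-(Ac-DEVD)-N'-ethoxycarbonyl-R110 substrate was then added, and fluorescence (ex 485/em 525 nm) was read at 0 and 3 h. Activity is the net RFU ratio of test to control. EC50 from a sigmoidal fit at 50% maximal response; mean of ≥3 experiments ± SEM.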

[4] = system: SNU-398; assay: Induction of apoptosis in human SNU398 cells assessed as caspase-3 activation; type: functional, cell-based; how it was run: as §2
[5] = system: HCT-116; assay: Induction of apoptosis in human HCT116 cells assessed as caspase-3 activation; type: functional, cell-based; how it was run: as §2
[6] = system: SNU-398; assay: Antiproliferation activity against human SNU398 cells; type: functional; how it was run: as §1
[7] = system: T47D; assay: Induction of apoptosis in human T47D cells assessed as accumulation at S phase at […] after 24 hrs; type: functional
How it was run: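 T47D cells treated with 50 nM compound, or DMSO as control, for 24 h or 48 h at 37 °C. Cells then stained with propidium iodide and analysed by flow cytometry for DNA-content histograms. Sub-diploid DNA content was taken to indicate apoptotic cells.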

## CC(=O)c1cccc(Nc2c3c(nc4ccccc24)CCC3)c1
[1]
  GI50: 500 nM
[2]
  GI50: 560 nM
[3]
  EC50: 450 nM
[4]
  EC50: 440 nM
[5]
  EC50: 660 nM
[6]
  GI50: 170 nM

## COc1ccc(Nc2c3ccccc3nc3c2c(C)nn3C)cc1
[3]
  EC50: 1010 nM
[4]
  EC50: 480 nM
[5]
  EC50: 1250 nM

## CC(=O)c1ccc(Nc2c3ccccc3nc3c2c(C)nn3C)cc1
[3]
  EC50: 520 nM
[4]
  EC50: 270 nM
[5]
  EC50: 660 nM

## Cc1nn(C)c2nc3ccccc3c(Nc3ccc(C(=O)C(C)C)cc3)c12
[3]
  EC50: 440 nM
[4]
  EC50: 240 nM
[5]
  EC50: 390 nM

## Cc1nn(C)c2nc3ccccc3c(Nc3ccc(C(N)=O)cc3)c12
[3]
  EC50: > 10000 nM
[4]
  EC50: > 10000 nM
[5]
  EC50: > 10000 nM

## COc1cccc(Nc2c3ccccc3nc3c2c(C)nn3C)c1
[3]
  EC50: 7260 nM
[4]
  EC50: > 10000 nM
[5]
  EC50: > 10000 nM

## Cc1nn(C)c2nc3ccccc3c(Nc3ccc(C(=O)O)cc3)c12
[3]
  EC50: > 10000 nM
[4]
  EC50: > 10000 nM
[5]
  EC50: > 10000 nM

## COc1ccc(Nc2c3ccccc3nc3[nH]nc(C)c23)cc1
[1]
  GI50: > 10000 nM
[2]
  GI50: > 10000 nM
[3]
  EC50: > 10000 nM
[4]
  EC50: > 10000 nM
[5]
  EC50: > 10000 nM
[6]
  GI50: > 10000 nM

## CC(=O)c1ccc(Nc2c3ccccc3nc3c2cnn3C)cc1
[3]
  EC50: 1150 nM
[4]
  EC50: 730 nM
[5]
  EC50: 1360 nM

## CC(=O)c1ccc(Nc2c3ccccc3nc3c2c(C(C)C)nn3C)cc1
[3]
  EC50: > 10000 nM
[4]
  EC50: > 10000 nM
[5]
  EC50: > 10000 nM

## CC(=O)c1ccc(Nc2c3cccc(C)c3nc3c2c(C)nn3C)cc1
[3]
  EC50: 1110 nM
[4]
  EC50: 660 nM
[5]
  EC50: 940 nM

## CCC(=O)c1ccc(Nc2c3cccc([N+](=O)[O-])c3nc3c2c(C)nn3C)cc1
[3]
  EC50: 510 nM
[4]
  EC50: 270 nM
[5]
  EC50: 480 nM

## CC(=O)c1ccc(Oc2c3ccccc3nc3c2c(C)nn3C)cc1
[3]
  EC50: > 10000 nM
[4]
  EC50: > 10000 nM
[5]
  EC50: > 10000 nM

## COC(=O)c1ccc(N(C)c2c3ccccc3nc3c2c(C)nn3C)cc1
[3]
  EC50: 5210 nM
[4]
  EC50: 1330 nM
[5]
  EC50: 6080 nM

## CCC(=O)c1ccc(Nc2c3ccccc3nc3c2c(C)nn3CC)cc1
[3]
  EC50: 210 nM
[4]
  EC50: 150 nM
[5]
  EC50: 190 nM

## CC(=O)c1ccc(Nc2c3cc(C)ccc3nc3c2c(C)nn3C)cc1
[3]
  EC50: > 10000 nM
[4]
  EC50: > 10000 nM
[5]
  EC50: > 10000 nM

## COc1ccc(Sc2c3ccccc3nc3c2c(C)nn3C)cc1
[3]
  EC50: 5470 nM
[4]
  EC50: 4990 nM
[5]
  EC50: 6670 nM

## COC(=O)c1ccc(Nc2c3ccccc3nc3c2c(C)nn3C)cc1
[3]
  EC50: 540 nM
[4]
  EC50: 270 nM
[5]
  EC50: 670 nM

## CCC(O)c1ccc(Nc2c3ccccc3nc3c2c(C)nn3C)cc1 (stereo not drawn)
[1]
  GI50: 930 nM
[2]
  GI50: 590 nM
[3]
  EC50: 140 nM
[4]
  EC50: 53 nM
[5]
  EC50: 330 nM
[6]
  GI50: 140 nM

## CCC(=O)c1ccc(Nc2c3ccccc3nc3c2c(C)nn3C)cc1
[1]
  GI50: 42 nM
[2]
  GI50: 26 nM
[3]
  EC50: 71 nM
[4]
  EC50: 34 nM
[5]
  EC50: 64 nM
[7]
  Activity: 13.6% and 7.6% and 18.8%
[6]
  GI50: 16 nM
